Test results from ChEMBL document CHEMBL4480370, “Synthesis and preliminary evaluation of the anti-cancer activity on A549 lung cancer cells of a series of unsaturated disulfides” (2019).
The source made the active and inactive calls. The rule behind the calls is not given here.

What was measured:
A549 [1] = experiment: Cytotoxicity against human A549 cells assessed as reduction in cell viability at 500 uM after 24 hrs by CellTiter-Glo luminescent assay; type: functional, cell-based
In short: (§1)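 A549 cells kept in RPMI 1640 with 10% fetal bovine serum and 100 units per ml penicillin–streptomycin. Each molecule was applied at 50, 100, 250 and 500 μM, with viability read at 24 or 48 h by CellTiter-Glo luminescence. Values are expressed relative to untreated control (C), as the mean of three repeats with relative standard deviation.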

A549 [2] = experiment: Cytotoxicity against human A549 cells assessed as reduction in cell viability at 500 uM after 48 hrs by CellTiter-Glo luminescent assay relative to control; type: functional; in short: as §1
A549 [3] = experiment: Cytotoxicity against human A549 cells assessed as reduction in cell viability after 24 hrs by CellTiter-Glo luminescent assay; type: functional, cell-based; in short: as §1
A549 [4] = experiment: Cytotoxicity against human A549 cells assessed as reduction in cell viability at 50 uM after 48 hrs by CellTiter-Glo luminescent assay relative to control; type: functional; in short: as §1
A549 [5] = experiment: Cytotoxicity against human A549 cells assessed as reduction in cell viability at 50 to 500 uM by CellTiter-Glo luminescent assay; type: functional, cell-based; conditions: TDE = time-dependent effect; in short: as §1
A549 [6] = experiment: Cytotoxicity against human A549 cells assessed as reduction in cell viability at 100 to 250 uM after 48 hrs by CellTiter-Glo luminescent assay; type: functional, cell-based; in short: as §1
A549 [7] = experiment: Cytotoxicity against human A549 cells assessed as reduction in cell viability after 48 hrs by CellTiter-Glo luminescent assay; type: functional, cell-based; in short: as §1
A549 [8] = experiment: Cytotoxicity against human A549 cells assessed as reduction in cell viability at 250 uM after 48 hrs by CellTiter-Glo luminescent assay; type: functional, cell-based; in short: as §1
A549 [9] = experiment: Cytotoxicity against human A549 cells assessed as reduction in cell viability at 50 to 500 uM after 24 hrs by CellTiter-Glo luminescent assay; type: functional, cell-based; in short: as §1

Structure (SMILES)	Activity (A549 [1])	Activity (A549 [2]) [%]	Activity (A549 [3])	Activity (A549 [4]) [%]	Activity (A549 [5])	other results
CCC/C=C/CSSC/C=C/CCC	Active	–	–	–	–	–
C=CCSSCC=C [DIALLYLDISULFIDE]	–	65	Dose-dependent effect	54	Tde	–
C/C=C/CSSC/C=C/C	–	84	Dose-dependent effect	70	Tde	Activity (A549 [6]): Active
CCCC=CCSSCC=CCCC (mixture of isomers)	Active	–	–	–	–	–
C=CCCSSCCC=C	–	100	Dose-dependent effect	68	Tde	Activity (A549 [7]): Dose-dependent effect; Activity (A549 [8]): Active
C=CCCCCSSCCCCC=C	–	–	–	–	–	Activity (A549 [9]): inactive
